For 22 compounds, MIC, MEC and Activity results are on record in ChEMBL document CHEMBL1158173, “Carbodithioic acid esters of fluoxetine, a novel class of dual-function spermicides” (2008).

Holding throughout (format): functional
One test concerns Trichomonas vaginalis. Briefly: Antitrichomonas activity against Trichomonas vaginalis after 48 hrs by trypan blue staining. Put shortly:
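Trichomonas vaginalis was grown in TYM medium and used in log phase, one day after routine subculture. Compounds in DMSO stock were serially diluted in TYM medium, with DMSO/TYM as vehicle control. Wells received 5 × 10³ trophozoites and were incubated anaerobically at 37 °C. Viability was scored daily by trypan blue and cell counts, and MIC was read at 48 h. Finer dilutions were then retested, and the final MIC was taken from a concentration versus viable-trophozoite-number curve.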

Test [1] is described as follows: (§1) Spermicidal activity in liquefied human semen assessed as drug level required to kill 100% sperm in 20 seconds.
The test system of the next test is Aspergillus fumigatus. Briefly: Antifungal activity against Aspergillus fumigatus after 48 hrs by broth microdilution technique.
The next test has as its system Candida albicans. The test can be described thus: Antifungal activity against Candida albicans after 48 hrs by broth microdilution technique.
For the next test, the system named is Candida parapsilosis. The test can be described thus: Antifungal activity against Candida parapsilosis ATCC 22019 after 48 hrs by broth microdilution technique. The settings on record: for MIC: Lodderomyces parapsilosis, ATCC 22019, 48 h. (In broth dilution the organism is exposed to a series of concentrations in liquid medium.)
Test [2] deals with Trichophyton mentagrophytes. Briefly: Antifungal activity against Trichophyton mentagrophytes after 48 hrs by broth microdilution technique.
The subject of another test is Cryptococcus neoformans. The test can be described thus: Antifungal activity against Cryptococcus neoformans after 48 hrs by broth microdilution technique.
A further test concerns Sporothrix schenckii. The test can be described thus: Antifungal activity against Sporothrix schenckii after 48 hrs by broth microdilution technique.
The next test has as its system Sperm. The test is described as §1.

In general, MIC refers to the lowest concentration found to suppress growth. A low value points to a more susceptible organism.

≈ marks a conversion by molar mass, not a printed value. Calls of active or inactive are those of the source. No cut-off for these calls is given here.

Consider `CN(C)CCSC(=S)N(C)CCC(Oc1ccc(C(F)(F)F)cc1)c1ccccc1` (configuration not stated), for which the minimal inhibitory concentration (MIC) was 52 µg/mL (≈ 114 µM) in the test with Trichomonas vaginalis; 25 µg/mL (≈ 54.8 µM) in the test with Aspergillus fumigatus; 50 µg/mL (≈ 110 µM) against Candida albicans; 50 µg/mL (≈ 110 µM) against Candida parapsilosis; 6.25 µg/mL (≈ 13.7 µM) in test [2]; 50 µg/mL (≈ 110 µM) with Cryptococcus neoformans. The same compound yielded an MIC against Sporothrix schenckii of 12.5 µg/mL (≈ 27.4 µM). Also, the MEC in test [1] is 1%.
In the case of `CN(CCC(Oc1ccc(C(F)(F)F)cc1)c1ccccc1)C(=S)SCCCl` (configuration not stated), the MIC with Trichomonas vaginalis was over 200 µg/mL; against Aspergillus fumigatus it was 50 µg/mL (≈ 112 µM); with Candida albicans, 50 µg/mL (≈ 112 µM); in the test with Candida parapsilosis, 25 µg/mL (≈ 55.8 µM); in test [2], 12.5 µg/mL (≈ 27.9 µM); in the test on Cryptococcus neoformans, 50 µg/mL (≈ 112 µM). The compound also displayed an MIC in the test with Sporothrix schenckii of 25 µg/mL (≈ 55.8 µM). For the same compound, the MEC in test [1] was 1%.
For `CN(CCC(Oc1ccc(C(F)(F)F)cc1)c1ccccc1)CC(O)CSC(=S)N1CCCC1` (configuration not stated), the result (with Sperm; with Aspergillus fumigatus; with Candida albicans; with Candida parapsilosis; in test [2]; with Cryptococcus neoformans) was inactive. In addition, in the test on Sporothrix schenckii, the result was inactive.
For `CN(CCC(Oc1ccc(C(F)(F)F)cc1)c1ccccc1)CC(O)CSC(=S)N(C)Cc1ccccc1` (configuration not stated), the result (with Sperm; in the test on Aspergillus fumigatus; in the test on Candida albicans; in the test on Candida parapsilosis; in [2]; in the test with Cryptococcus neoformans) was inactive. Besides, in the test on Sporothrix schenckii, the result was inactive.
For the compound `CN(CCC(Oc1ccc(C(F)(F)F)cc1)c1ccccc1)C(=S)SCC(O)CN1CCCCCC1` (configuration not stated), the minimal inhibitory concentration (MIC) with Trichomonas vaginalis is over 200 µg/mL; with Aspergillus fumigatus, 25 µg/mL (≈ 46.2 µM); in the test with Candida albicans, 50 µg/mL (≈ 92.5 µM); in the test with Candida parapsilosis, 50 µg/mL (≈ 92.5 µM); in test [2] it was 25 µg/mL (≈ 46.2 µM). Moreover, the MEC in [1] came out at 0.5%. The outcome in the test on Cryptococcus neoformans and in the test on Sporothrix schenckii was inactive.
With `CN(CCC(Oc1ccc(C(F)(F)F)cc1)c1ccccc1)CC(O)CSC(=S)N1CCCCC1` (configuration not stated), the outcome (with Sperm; with Aspergillus fumigatus; with Candida albicans; in the test with Candida parapsilosis; in test [2]; in the test on Sporothrix schenckii) was inactive. The compound further gave an MIC against Cryptococcus neoformans of 25 µg/mL (≈ 47.5 µM).
As to `CNCCC(Oc1ccc(C(F)(F)F)cc1)c1ccccc1` (configuration not stated) [FLUOXETINE], the minimal inhibitory concentration (MIC) is 28 µg/mL (≈ 90.5 µM) in the test with Trichomonas vaginalis; 50 µg/mL (≈ 162 µM) in the test with Candida albicans; 50 µg/mL (≈ 162 µM) with Candida parapsilosis; 50 µg/mL (≈ 162 µM) in test [2]; 25 µg/mL (≈ 80.8 µM) against Cryptococcus neoformans; 50 µg/mL (≈ 162 µM) in the test with Sporothrix schenckii. For the same compound, in the test on Aspergillus fumigatus, the outcome was inactive.
Consider `CN(CCC(Oc1ccc(C(F)(F)F)cc1)c1ccccc1)C(=S)SCC(O)CN1CCOCC1` (configuration not stated), for which the outcome (with Sperm; with Candida albicans; in the test with Candida parapsilosis; in test [2]; in the test on Cryptococcus neoformans; with Sporothrix schenckii) was inactive. For the same compound, the minimum inhibitory concentration (MIC) in the test with Aspergillus fumigatus was determined as 50 µg/mL (≈ 94.6 µM).
For the compound `CN1CCN(CC(O)CSC(=S)N(C)CCC(Oc2ccc(C(F)(F)F)cc2)c2ccccc2)CC1` (configuration not stated), the minimal inhibitory concentration (MIC) against Trichomonas vaginalis was found to be 12 µg/mL (≈ 22.2 µM); in the test on Aspergillus fumigatus, 25 µg/mL (≈ 46.2 µM); against Candida albicans, 50 µg/mL (≈ 92.3 µM); in the test with Candida parapsilosis, 50 µg/mL (≈ 92.3 µM); in test [2], 25 µg/mL (≈ 46.2 µM); with Cryptococcus neoformans, 25 µg/mL (≈ 46.2 µM). For the same compound, in the test with Sporothrix schenckii, the MIC was 25 µg/mL (≈ 46.2 µM). The MEC in test [1] is listed as 0.5%.
As for `CN(CCC(Oc1ccc(C(F)(F)F)cc1)c1ccccc1)C(=S)SCc1ccccc1` (configuration not stated), the MIC in the test on Trichomonas vaginalis is over 200 µg/mL. In addition, in test [1], the MEC is listed as 1%. The result (in the test with Aspergillus fumigatus; with Candida albicans; in the test on Candida parapsilosis; in test [2]; in the test on Cryptococcus neoformans; in the test with Sporothrix schenckii) was inactive.
As for `Cc1ncc([N+](=O)[O-])n1CCO` [METRONIDAZOLE], the MIC with Trichomonas vaginalis came to 0.54 µg/mL (≈ 3.16 µM). Also, the outcome (in the test on Sperm; in the test with Aspergillus fumigatus; in the test with Candida albicans; in the test on Candida parapsilosis; in [2]; with Cryptococcus neoformans) was inactive. Besides, the outcome with Sporothrix schenckii was inactive.
Turning to `CCN(CC)CCSC(=S)N(C)CCC(Oc1ccc(C(F)(F)F)cc1)c1ccccc1` (configuration not stated), the MIC in the test with Trichomonas vaginalis is 24 µg/mL (≈ 49.5 µM); against Aspergillus fumigatus, 6.25 µg/mL (≈ 12.9 µM); in the test on Candida albicans, 50 µg/mL (≈ 103 µM); against Candida parapsilosis, 50 µg/mL (≈ 103 µM); in [2], 12.5 µg/mL (≈ 25.8 µM); against Cryptococcus neoformans, 50 µg/mL (≈ 103 µM). Besides, the MIC against Sporothrix schenckii worked out at 6.25 µg/mL (≈ 12.9 µM). The MEC in [1] worked out at 1%.
Turning to `CN(CCC(Oc1ccc(C(F)(F)F)cc1)c1ccccc1)C(=S)SCCN1CCOCC1` (configuration not stated), the outcome (in the test with Sperm; in the test with Aspergillus fumigatus; in the test with Candida albicans; in the test on Candida parapsilosis; in test [2]; with Cryptococcus neoformans) was inactive. For the same compound, the result in the test with Sporothrix schenckii was inactive.
Turning to `CN(CCC(Oc1ccc(C(F)(F)F)cc1)c1ccccc1)CC(O)CSC(=S)N1CCOCC1` (configuration not stated), the outcome in the test with Sperm, in the test on Aspergillus fumigatus, with Candida albicans and in the test on Cryptococcus neoformans was inactive. Besides, the MIC in the test on Candida parapsilosis came out at 50 µg/mL (≈ 94.6 µM); in test [2], 12.5 µg/mL (≈ 23.6 µM); in the test with Sporothrix schenckii, 25 µg/mL (≈ 47.3 µM).
Turning to `CN(CCC(Oc1ccc(C(F)(F)F)cc1)c1ccccc1)C(=S)SCC(O)CN1CCCC1` (configuration not stated), the MIC against Trichomonas vaginalis was 6.95 µg/mL (≈ 13.6 µM); in the test with Aspergillus fumigatus, 50 µg/mL (≈ 97.5 µM); against Candida parapsilosis it was 50 µg/mL (≈ 97.5 µM); in test [2] it was 25 µg/mL (≈ 48.8 µM); in the test on Sporothrix schenckii it was 50 µg/mL (≈ 97.5 µM). Besides, in test [1], the MEC came to 0.5%. The result with Candida albicans and in the test with Cryptococcus neoformans was inactive.
Take `CN(CCC(Oc1ccc(C(F)(F)F)cc1)c1ccccc1)CC(O)CSC(=S)N1CCCCCC1` (configuration not stated): the result (in the test on Sperm; in the test with Aspergillus fumigatus; in the test with Candida albicans; with Candida parapsilosis; in test [2]; with Cryptococcus neoformans) was inactive. Also, the result with Sporothrix schenckii was inactive.
Regarding `CN(CCC(Oc1ccc(C(F)(F)F)cc1)c1ccccc1)C(=S)SCCN1CCCCC1` (configuration not stated), the minimum inhibitory concentration (MIC) in the test on Trichomonas vaginalis was found to be 13.5 µg/mL (≈ 27.2 µM); in the test on Aspergillus fumigatus, 12.5 µg/mL (≈ 25.2 µM); with Candida albicans, 3.12 µg/mL (≈ 6.28 µM); against Candida parapsilosis, 1.56 µg/mL (≈ 3.14 µM); in test [2], 6.25 µg/mL (≈ 12.6 µM); with Cryptococcus neoformans it was 1.56 µg/mL (≈ 3.14 µM). For the same compound, in the test on Sporothrix schenckii, the minimal inhibitory concentration (MIC) is 6.25 µg/mL (≈ 12.6 µM). In test [1], the MEC was determined as 1%.
For the compound `CN(CCC(Oc1ccc(C(F)(F)F)cc1)c1ccccc1)C(=S)SCC(O)CN1CCCCC1` (configuration not stated), the outcome in the test with Sperm, in the test with Aspergillus fumigatus, in the test on Candida albicans, in the test on Cryptococcus neoformans and with Sporothrix schenckii was inactive. Besides, the MIC (with Candida parapsilosis; in [2]) was 50 µg/mL (≈ 94.9 µM) throughout.
On to `CCN(CC)CC(O)CSC(=S)N(C)CCC(Oc1ccc(C(F)(F)F)cc1)c1ccccc1` (configuration not stated), for which the minimum inhibitory concentration (MIC) in the test on Trichomonas vaginalis was over 200 µg/mL; against Aspergillus fumigatus, 50 µg/mL (≈ 97.1 µM); against Candida parapsilosis it was 50 µg/mL (≈ 97.1 µM); in test [2], 25 µg/mL (≈ 48.6 µM). Moreover, the MEC in [1] is recorded as 0.5%. Also, the outcome in the test with Candida albicans, with Cryptococcus neoformans and in the test with Sporothrix schenckii was inactive.
Consider `CCCCCCCCCc1ccc(OCCOCCOCCOCCOCCOCCOCCOCCOCCO)cc1` [NONOXYNOL 9], for which the MIC is 23 µg/mL (≈ 37.3 µM) in the test with Trichomonas vaginalis and 50 µg/mL (≈ 81.1 µM) in the test with Candida parapsilosis. For the same compound, in [1], the MEC is reported as 0.05%. For the same compound, the result (with Aspergillus fumigatus; in the test with Candida albicans; in test [2]; in the test with Cryptococcus neoformans; in the test with Sporothrix schenckii) was inactive.
Take `CN1CCN(C(=S)SCC(O)CN(C)CCC(Oc2ccc(C(F)(F)F)cc2)c2ccccc2)CC1` (configuration not stated): the results for the minimal inhibitory concentration (MIC) (in the test with Trichomonas vaginalis; in test [2]; in the test on Cryptococcus neoformans) were 6.68 µg/mL (≈ 12.3 µM), 25 µg/mL (≈ 46.2 µM) and 12.5 µg/mL (≈ 23.1 µM), respectively. Besides, the MEC in [1] worked out at 1%. The outcome with Aspergillus fumigatus, in the test with Candida albicans, with Candida parapsilosis and with Sporothrix schenckii was inactive.
As for `CN(CCC(Oc1ccc(C(F)(F)F)cc1)c1ccccc1)C(=S)[S-].[Na+]` (configuration not stated), the minimal inhibitory concentration (MIC) in the test with Trichomonas vaginalis was 96 µg/mL; with Cryptococcus neoformans, 25 µg/mL. Besides, the MEC in test [1] was 1%. Moreover, the outcome (with Aspergillus fumigatus; with Candida albicans; in the test with Candida parapsilosis; in test [2]; in the test on Sporothrix schenckii) was inactive.
